Assay results of several laboratories.
Compare with care: the assays were run in different laboratories.
Target: Dual specificity tyrosine-phosphorylation-regulated kinase 1B (DYRK1B, Homo sapiens, UniProt Q9Y463)

SMILES	observed	mode	method	tested at	endpoint	value
O=C1NC(c2ccccn2)Sc2ccccc21 (stereo not drawn)	cell-free assay	–	competition with immobilised ligand	1 µM	remaining binding	100%
COc1cccc(CCNc2nc3cc(C(=O)O)ccc3c3cncnc23)c1	enzyme activity	inhibitor	radiometric	1 µM	remaining activity	112%
COc1cc2ncnc(Nc3ccc(Oc4ccccc4)cc3C)c2cc1OC	enzyme activity	inhibitor	–	1 µM	inhibition	0%
Cc1cc(NC(=O)c2cccc3cc(-c4cccc5[nH]nc(N)c45)ccc23)ccc1F	enzyme activity	inhibitor	–	0.1 µM	activity vs control	95%
O=C(O)c1ccc2c(c1)nc(NCCc1cccc(F)c1)c1ncncc12	enzyme activity	inhibitor	radiometric	1 µM	remaining activity	117%
CSc1cccnc1N1CCN(Cc2nc3ccccc3[nH]2)CC1	cell-free assay	–	competition with immobilised ligand	1 µM	remaining binding	91%
COc1cccc(CCNc2nc3cc(C(=O)O)ccc3c3cnccc23)c1	enzyme activity	inhibitor	radiometric	1 µM	remaining activity	123%
O=C(N1CCS(=O)(=O)CC1)N1C[C@H](c2ccc(OC(F)(F)F)cc2)C[C@H](c2nc(C3CC3)no2)C1	cell-free assay	–	competition with immobilised ligand	1 µM	remaining binding	93%
O=C(O)c1ccc2c(c1)nc(Nc1ccccc1)c1ncncc12	enzyme activity	inhibitor	radiometric	1 µM	remaining activity	62%
CCCS(=O)(=O)Nc1ccc(F)c(C(=O)c2c[nH]c3ncc(-c4ccc(Cl)cc4)cc23)c1F	enzyme activity	inhibitor	–	1 µM	inhibition	< 20%
Cn1cncc1C1=CN(c2ncnc3[nH]cnc23)CCS1	enzyme activity	inhibitor	radiometric	2 µM	inhibition	95.3%
CS(=O)(=O)Nc1cccc(-c2csc(NC(=O)CSc3nc4nccnc4c(=O)n3CCc3ccccc3)n2)c1	enzyme activity	inhibitor	–	10 µM	inhibition	0%
C[C@@H](c1cccc(C#N)c1)n1cc(Cl)cc(C(N)=O)c1=N	cell-free assay	–	competition with immobilised ligand	1 µM	remaining binding	37%
O=C(O)c1ccc2c(c1)nc(NCCc1cccc(Cl)c1)c1ncncc12	enzyme activity	inhibitor	radiometric	1 µM	remaining activity	114%
Cn1cnc(Br)c1C1=CN(c2ncnc3[nH]cnc23)CCS1	enzyme activity	inhibitor	radiometric	2 µM	inhibition	100%
